# According to PMC12017310 (Science Advances, 2025):
# Peptide text beside a SMILES is read from it. * marks the point of attachment. Cbz = O=C(OCc1ccccc1)*
# Legend:
# PCa cells = assay: Colony formation assay; format: cell-based, human; conditions: cell viability and colony formation assays
# Outline: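 Seeding was 30,000 cells/well for 22Rv1 (six-well plates), with overnight attachment before treatment. Colonies grown 14 days at 37°C, 5% CO2, with weekly medium change. Stained with 0.1% crystal violet and quantified by image analysis. Three independent experiments.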
# BID-PC4 PDX = assay: In vivo BID-PC4 PDX model; parameters: species or system male SCID mice; conditions: BSJ-5-63 25 mg/kg ip; olaparib 50 mg/kg p.o.
# Outline: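 Tumour bits in 50 μl PBS plus 50 μl Matrigel implanted subcutaneously (right flank) into intact male SCID mice. At ~150 mm3, randomised into four groups (n = 5): vehicle (5% DMSO/15% Solutol HS-15/80% saline) p.o., PARP inhibitor 50 mg/kg p.o., test compound 25 mg/kg ip, or sequential combination. Body weight recorded daily. Run for 3 weeks or until 2 cm tumour length; tumours excised and weighed.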
# [1] = system: CDK12-KO 22Rv1 xenografts; assay: In vivo CDK12-KO 22Rv1 xenograft model; parameters: species or system male SCID mice; conditions: olaparib 50 mg/kg, p.o., daily
# Outline: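 CDK12-KO (two sgRNAs) and AAVS1-control 22Rv1 cells made by lentiviral spin infection of Cas9-expressing cells (blasticidin 20 μg/ml). Implanted subcutaneously (5 × 10^6 with Matrigel). At ~150 mm3, each line randomised to vehicle p.o. or PARP inhibitor 50 mg/kg p.o. daily for 3 weeks (or until 2 cm tumour length). Tumours excised and weighed.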
# DU145 xenografts = assay: In vivo DU145 xenograft model; parameters: species or system male SCID mice; conditions: BSJ-5-63 25 mg/kg ip; olaparib 50 mg/kg p.o.
# Outline: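 DU145 xenografts were set up subcutaneously with Matrigel in the right flank. At ~150 mm3, mice were randomised into four groups (n = 5): vehicle p.o., PARP inhibitor 50 mg/kg p.o., test compound 25 mg/kg ip, or sequential combination. Dosing volume 0.1 ml/10 g. Body weight recorded daily. Study ended after 3–4 weeks or at 2 cm tumour length.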
# 22Rv1 xenografts = assay: In vivo 22Rv1 xenograft model; parameters: species or system male SCID mice; conditions: BSJ-5-63 25 mg/kg ip; olaparib 50 mg/kg p.o.
# Outline: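 22Rv1 cells (5 × 10^6 in 50 μl plus 50 μl Matrigel) injected subcutaneously into the right flank; n = 5/group, randomised at ~150 mm3. Volume = length × width² × 0.5. Monotherapy: 50 mg/kg ip daily or 1 day on/2 days off for 12 days; vehicle 5% DMSO/15% Solutol HS-15/80% saline. Sequential arms: test compound 25 mg/kg ip and PARP inhibitor 50 mg/kg p.o. Tumours weighed; H&E and cleaved caspase-3 IHC performed.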
# [2] = In vitro mouse liver microsomal stability assay; format: in vitro ADME; conditions: liver microsomes
# Outline: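 Mouse liver microsomes (0.5 mg/ml) incubated with 1 μM test compound at 37°C with NADPH cofactor (1 mM).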
# CDK12 = CDK12 (Homo sapiens, UniProt Q9NYV4); assay: Western blot of CDK12 in PCa cell lines; format: cell-based; conditions: 22Rv1, MG132 pre-treatment 2 hours, then BSJ-5-63
# CDK12, sequence (Q9NYV4 whole entry): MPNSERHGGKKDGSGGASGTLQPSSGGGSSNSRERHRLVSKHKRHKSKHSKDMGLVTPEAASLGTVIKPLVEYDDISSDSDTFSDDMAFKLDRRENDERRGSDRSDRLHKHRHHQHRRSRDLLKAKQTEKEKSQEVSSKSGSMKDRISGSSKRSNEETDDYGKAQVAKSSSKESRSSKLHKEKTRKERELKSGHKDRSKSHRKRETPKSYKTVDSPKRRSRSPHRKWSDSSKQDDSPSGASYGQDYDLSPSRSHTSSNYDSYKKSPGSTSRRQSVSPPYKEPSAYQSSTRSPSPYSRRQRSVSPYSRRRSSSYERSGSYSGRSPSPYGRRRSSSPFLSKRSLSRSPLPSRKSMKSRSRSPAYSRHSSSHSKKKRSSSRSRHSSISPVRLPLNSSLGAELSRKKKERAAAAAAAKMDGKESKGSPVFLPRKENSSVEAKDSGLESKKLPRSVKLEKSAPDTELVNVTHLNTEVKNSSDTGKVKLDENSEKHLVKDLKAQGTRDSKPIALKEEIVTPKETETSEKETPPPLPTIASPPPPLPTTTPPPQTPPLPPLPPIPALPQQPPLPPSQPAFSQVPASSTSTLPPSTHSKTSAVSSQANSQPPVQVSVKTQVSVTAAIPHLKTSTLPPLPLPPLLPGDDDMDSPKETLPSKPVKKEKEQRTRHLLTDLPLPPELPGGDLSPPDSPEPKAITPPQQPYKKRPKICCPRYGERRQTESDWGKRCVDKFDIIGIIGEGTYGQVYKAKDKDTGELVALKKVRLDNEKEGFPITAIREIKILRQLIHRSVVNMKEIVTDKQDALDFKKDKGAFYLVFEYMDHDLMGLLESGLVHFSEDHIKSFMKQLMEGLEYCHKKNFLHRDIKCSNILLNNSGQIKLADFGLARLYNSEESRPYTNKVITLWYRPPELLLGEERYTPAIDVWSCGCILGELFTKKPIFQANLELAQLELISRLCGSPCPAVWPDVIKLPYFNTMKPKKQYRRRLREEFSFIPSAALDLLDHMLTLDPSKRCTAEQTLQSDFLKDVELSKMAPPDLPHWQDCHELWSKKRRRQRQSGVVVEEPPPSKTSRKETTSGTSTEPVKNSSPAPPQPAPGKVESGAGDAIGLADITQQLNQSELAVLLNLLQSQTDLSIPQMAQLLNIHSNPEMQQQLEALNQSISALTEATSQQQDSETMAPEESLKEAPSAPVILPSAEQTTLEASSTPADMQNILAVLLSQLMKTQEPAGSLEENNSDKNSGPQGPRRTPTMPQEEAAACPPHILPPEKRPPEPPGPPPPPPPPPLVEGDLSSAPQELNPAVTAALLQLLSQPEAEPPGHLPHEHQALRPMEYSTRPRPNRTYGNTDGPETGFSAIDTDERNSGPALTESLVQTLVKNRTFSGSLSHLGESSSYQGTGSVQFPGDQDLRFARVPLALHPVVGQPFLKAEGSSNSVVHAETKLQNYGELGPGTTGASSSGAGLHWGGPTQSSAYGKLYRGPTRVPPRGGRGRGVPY
# CDK12, sequence (O75909 whole entry partner): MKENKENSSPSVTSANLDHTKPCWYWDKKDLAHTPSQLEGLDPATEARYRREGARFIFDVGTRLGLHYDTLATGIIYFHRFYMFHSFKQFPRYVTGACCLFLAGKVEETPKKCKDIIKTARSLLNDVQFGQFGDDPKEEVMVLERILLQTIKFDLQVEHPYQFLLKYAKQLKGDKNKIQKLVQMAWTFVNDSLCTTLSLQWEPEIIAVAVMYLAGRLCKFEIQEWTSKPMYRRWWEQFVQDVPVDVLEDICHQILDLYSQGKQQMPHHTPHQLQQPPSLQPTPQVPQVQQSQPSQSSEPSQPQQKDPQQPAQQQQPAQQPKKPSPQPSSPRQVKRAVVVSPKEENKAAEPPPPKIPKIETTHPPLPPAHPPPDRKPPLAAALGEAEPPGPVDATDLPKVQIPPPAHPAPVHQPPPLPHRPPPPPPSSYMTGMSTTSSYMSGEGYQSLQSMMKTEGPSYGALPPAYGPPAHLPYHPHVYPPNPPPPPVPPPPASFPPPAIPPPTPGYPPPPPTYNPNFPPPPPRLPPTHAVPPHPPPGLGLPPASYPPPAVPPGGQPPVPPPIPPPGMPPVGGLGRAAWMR
# Outline: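 Equal protein amounts separated by SDS-PAGE and transferred to PVDF. Primary antibodies in 5% BSA/TBST overnight at 4°C; secondary antibody 1 h at room temperature. Blots shown are representative of three independent experiments.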
smiles,measurement,setting,value
O=C(c1cc(Cc2n[nH]c(=O)c3ccccc23)ccc1F)N1CCN(C(=O)C2CC2)CC1 [Olaparib],sensitivity of CDK12-KO 22Rv1 cells compared with AAVS1 control,PCa cells,significantly enhanced sensitivity
same,"BID-PC4 PDX tumor growth, monotherapy",BID-PC4 PDX,insensitive
same,tumor growth of CDK12-KO 22Rv1 xenografts,[1]; 3 weeks,marked sensitivity
same,tumor weight of CDK12-KO 22Rv1 xenografts,[1]; day 21,reduction in tumor weight
same,"DU145 tumor growth, monotherapy",DU145 xenografts,only partial inhibition of tumor growth
same,"22Rv1 tumor growth, monotherapy",22Rv1 xenografts,partial inhibition
same,"number of apoptotic cells in 22Rv1 tumors, monotherapy",22Rv1 xenografts,notably increased
CCN(CC)CCNC(=O)c1c(C)[nH]c(/C=C2\C(=O)Nc3ccc(F)cc32)c1C [Sunitinib],half-life at 1 μM,[2],10 min
same,microsomal CLint at 1 μM,[2],69 µL/min/mg
CC(C)C[C@@H](C=O)NC(=O)[C@H](CC(C)C)NC(=O)[C@H](CC(C)C)NC(=O)OCc1ccccc1 [MG132] (Cbz-Leu-Leu-Leu-aldehyde),BSJ-5-63–induced degradation of CDK12/7/9 after pretreatment with the proteasome inhibitor,CDK12,rescued
